Experiments:
[1] = tested on: MS2 coat protein; experiment: apparent Kd, MS2 coat protein; higher = weaker binding; RNA-MaP array
Procedure, shortened: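 Apparent Kd is the median of per-cluster binding-curve fits for designed RNAs transcribed from sequenced DNA templates on an Illumina sequencing chip. The RNAs were incubated at room temperature with fluorescently labeled MS2 coat protein at 1.5 nM to 3 μM, with or without input ligand, and designs measured on fewer than 10 clusters were excluded.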

[2] = tested on: MS2 coat protein; experiment: apparent Kd, MS2 coat protein; higher = weaker binding; RNA-MaP array; FMN 200 µM where present
Procedure, shortened: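 Each design was made on Illumina sequencing-chip clusters by stalled E. coli RNA polymerase and titrated with SNAP-549-labelled MS2 coat protein from 0.7 or 1.5 nM, doubling to 3 µM, in the absence and then the presence of constant ligand. The buffer was 100 mM Tris-HCl pH 7.5, 80 mM KCl, 4 mM MgCl2, BSA, DTT, yeast tRNA and Tween-20. The apparent Kd is the median of filtered per-cluster fits of binding curves, with green signal normalised to red-channel RNA signal and control-cluster median Fmax.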

[3] = designed as: OFF switch for flavin mononucleotide, no ligand
[4] = ligand present: flavin mononucleotide, designed as: OFF switch for flavin mononucleotide
[5] = designed as: ON switch for flavin mononucleotide, no ligand
[6] = ligand present: flavin mononucleotide, designed as: ON switch for flavin mononucleotide

Row | Sequence | apparent Kd [1, 3] [nM] | apparent Kd [1, 4] [nM] | other results
1 | AUAAUCAAAGGAUAUGGCUAAGCACACAUGAGGAUCACCCAUGUGAUCGUUCGUACAGUUCCAGAAGGUUGGUCCA | 15 | 13.3 | –
2 | GAUCCCACGAAGAAGGUCAGAUUUAGAUUACUUGAAGGAUAUUCACAUGAGGAUCACCCAUGUCCCGGCGCGGACUAGCCGAAU | 107 | 235 | –
3 | UCGCUAUUGUCGGCCGCCACUACUGCAGGGAAACAAAUAUAACCACAUGAGGAUCACCCAUGUCUUAGGACCGGGACACCCAUCU | – | – | apparent Kd ([1]; designed as: ON switch for tryptophan, no ligand): 98.3 nM; apparent Kd ([1]; ligand present: tryptophan, designed as: ON switch for tryptophan): 80.7 nM
4 | UGAGGUAAGGAGAAGGUCCAACGAUGAAUUUAGGAAGGAUAUCCAACAUGAGGAUCACCCAUGUAAGGGUGCCCGAAGUCAGGA | 133 | 178 | –
5 | UGAGUCUAAGGAUAUGCUGCCGACAACAUGAGGAUCACCCAUGUCUUUCGUUGUUCGCCGGCAGAAGGUAGCAAUU | 561 | 262 | –
6 | GUGACACAUGAGGAUCACCCAUGUCAGGAUAUAGGUCAGCAAAGUAACCAUGACGAGACUAGAAGGGACGCGUG | 30.5 | 22.5 | –
7 | AUACGAGCCAAGAAGGAGGGAGAUCCUGCAGUCCUAGGAUAUUGGCCACAAUCGGCGGACGACAUGAGGAUCACCCAUGUCCCG | – | – | apparent Kd [1, 5]: 41.8 nM; apparent Kd [1, 6]: 16 nM
8 | UCAUUUUCAGAAGGAUAUUUACCAGGCCAAGGUAAAGAAGGUCUAUGGGUCACUUCCUUGAUACAUGAGGAUCACCCAUGUGAA | 292 | 429 | –
9 | UAAAGGUUCCAGAAGGCCACGACUCGAUCCUGUGGAGGAUAUGGGACAUGAGGAUCACCCAUGUCUGGUGGAUUACAUCCCACA | – | – | apparent Kd [1, 5]: 20.4 nM; apparent Kd [1, 6]: 32.2 nM
10 | AGGCGCAACGUAGGAUAUACCGGCAUUGUCCAAGUAGAAGGACGUUGUGAUCGCUAGGUAACAUGAGGAUCACCCAUGUCUUAC | – | – | apparent Kd [1, 5]: 6.96 nM; apparent Kd [1, 6]: 5.8 nM
11 | ACCCUGUGAGGAUAUUAUUAGCUCGGCCAUAAUAAGGAUAGUAAGAAGGCACAUGAGGAUCACCCAUGUAUCCU | 21.8 | 19.2 | –
12 | AGGAGCGGAAUAGGAUAUUGUAGAUAUAUCAAACAAGAAGGAUUAGCUAACAUGAGGAUCACCCAUGUGGGAUCAAACUCACUC | 82.7 | 127 | –
13 | CGUGGGUGUGAGCCACAUGAGGAUCACCCAUGUCACAACGUGAGAAGGAACAGGCCCUGUGUCGGUUAGGAUAUCAAACCCUUA | 142 | 27.3 | –
14 | AUACGGCGGUAAAAUCAGAGAGUAAAAGAUACCAGCAAUAAUAAAUGCCCUUGGCAGCUUCUGACAUGAGGAUCACCCAUGUAAA | – | – | apparent Kd ([1]; designed as: OFF switch for theophylline, no ligand): 15.3 nM; apparent Kd ([1]; ligand present: theophylline, designed as: OFF switch for theophylline): 29.1 nM
15 | CCUGGGACAUGAGGAUCACCCAUGUGUGUUAUCGGUGCGUGAGAGGAUAUACACAGCGUCCGUUAGUAGAAGGCUCAUGAUGUA | 88.3 | 52.5 | –
16 | GAUAAAGUAGGAUAUACAUGAGGAUCACCCAUGUAGAGAGGAGAGCGUGCGAGAACCAGUAGAAGGACUAAACA | 13.9 | 12.4 | –
17 | GAGGCAACGAUGGAGGAUAUACUAGGUAAUACAUGAGGAUCACCCAUGUGAGAAAGAGAGUACAUGUAGAAGGCCAGAUAUGCGGU | – | – | apparent Kd [1, 5]: 30.5 nM; apparent Kd [1, 6]: 11.8 nM
18 | AUUACAGACUACGGCGAUACAUGAGGAUCACCCAUGUCGAGUUAGGAUAUGCAACAAUACGGCCUGCAGAAGGAACCAAGAGGG | 35.1 | 32.3 | –
19 | AAUGAAAAGCAGAAGGCCUUAGCAAGUCGUAGAGGAGGAUAUGCGUACGCGGGUUGGCCAACAUGAGGAUCACCCAUGUCACCA | 22.4 | 26.3 | –
20 | GUACAUGAGCAGAAGGGCAUUUAAUUACAUUUUUAUGUUUAUCAGAUAUGCAGGAUAUGUUAAACAUGAGGAUCACCCAUGUAC | – | – | apparent Kd [2, 5]: 196 nM; apparent Kd [2, 6]: 42.6 nM
21 | AGCUGGUGACAGCAAGAAACUUCACAUGAGGAUCACCCAUGUAGAAGGCUGUACGGUUACCGUACAGAGGAUAUACAUGAAAAG | – | – | apparent Kd [2, 3]: 9.49 nM; apparent Kd [2, 4]: 26.8 nM
22 | UUAAAUCAUGUAGGAUAUGCAUGGCCAAGCUAGGCAGAAGGACAUGAGGAUCACCCAUGUUAUAGCUACCAAGUAAGGUGGCAA | – | – | apparent Kd [2, 3]: 32.9 nM; apparent Kd [2, 4]: 279 nM
23 | CCUCGACGGUAGGAUAUCGUCAAACUAUUGUGAUGAGAAGGACUGACAUGAGGAUCACCCAUGUUAACGUGAUA | – | – | apparent Kd [2, 3]: 20.2 nM; apparent Kd [2, 4]: 25.3 nM
